According to PubChem BioAssay AID463132 (The Scripps Research Institute Molecular Screening Center, 2010):

Target: Protein phosphatase methylesterase 1 (Homo sapiens) (UniProt Q9Y570)
Experiment: PME-1 inhibitors blocking PP2A demethylation, late-stage follow-up, HeLa cells, western blot, powder samples (AID 463132)
Conditions: demethylated PP2A western blot, 1 h, at 0.5 µM, hits give high values
Summary of the method: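 Test system: HeLa cells, endogenous PME-1 | Dosing: Single compound dose of 0.5 µM | Times: 1 h compound treatment, 37 °C | Technique: HRP-antibody immunoblot, chemiluminescence | Measure: % inhibition of PP2A demethylation signal | Controls: High DMSO cells, low empty blot region | Medium: FCS-supplemented medium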

Protein phosphatase methylesterase 1 (Homo sapiens), sequence (Q9Y570 whole entry, looked up): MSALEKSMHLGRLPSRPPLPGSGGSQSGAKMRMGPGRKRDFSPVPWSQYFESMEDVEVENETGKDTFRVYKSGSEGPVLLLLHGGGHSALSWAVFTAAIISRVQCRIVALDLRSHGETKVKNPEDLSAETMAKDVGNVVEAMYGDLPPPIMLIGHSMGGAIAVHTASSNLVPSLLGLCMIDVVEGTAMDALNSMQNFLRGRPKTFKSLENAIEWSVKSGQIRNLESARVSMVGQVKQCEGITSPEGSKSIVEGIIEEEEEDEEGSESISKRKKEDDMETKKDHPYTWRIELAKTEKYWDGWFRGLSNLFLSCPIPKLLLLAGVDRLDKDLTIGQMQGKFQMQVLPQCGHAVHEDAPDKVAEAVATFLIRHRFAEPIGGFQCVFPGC

| inhibition | SMILES |
| --- | --- |
| 85% | COC(=O)N1C(=O)[C@](c2ccccc2)(C2CCCC2)N1C(=O)OC |
| 85% | COC(=O)N1C(=O)[C@](c2ccccc2)(C2CCCCC2)N1C(=O)OC |
